High-throughput results deposited in PubChem BioAssay by Johns Hopkins Ion Channel Center.
The list is not random: actives were taken first. Their share in the collection is about 2.3%.
TRPC6 activator: activates the mouse TRPC6 cation channel. HEK293-TRPC6 membrane potential dye fluorescence; stronger effect = higher value. hit rate 0.13% among 310,000. Q61143. AID 2550. B-score at 10 µM;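 active = B-score of the integrated fluorescence ratio above library mean plus 3 SD, and starting fluorescence ratio within library mean plus 5 SD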;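 note: higher score means more depolarization so channel activation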
TRPC6 inh: blocks the mouse TRPC6 cation channel | B-score at 10 µM | HEK293-TRPC6, membrane potential dye, ACh-evoked depolarization; stronger effect = lower value | Q61143 | hit rate 1.1% among 310,000 | AID 2553;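 active = B-score under library mean minus 3 SD, initial fluorescence not abnormally high, positive integrated signal ratio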;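 note: B-score derived from integrated fluorescence ratio over the kinetic read; more negative B-score means stronger inhibition of depolarization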
TRPC4 PAM: allosterically enhances the mouse TRPC4 cation channel | B-score at 10 µM | Q9QUQ5 | HEK293 TRPC4beta/mu-opioid, DAMGO EC20, Fluo-4 Ca2+ flux; stronger effect = higher value | hit rate 0.42% among 310,000 | AID 2227;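 active = B-score of calcium response area above 5 SD of library B-scores, with initial fluorescence ratio within 5 SD of library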;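 note: B-score of integrated fluorescence ratio over time as area under calcium response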
Target sequence (Q9QUQ5 whole entry, looked up): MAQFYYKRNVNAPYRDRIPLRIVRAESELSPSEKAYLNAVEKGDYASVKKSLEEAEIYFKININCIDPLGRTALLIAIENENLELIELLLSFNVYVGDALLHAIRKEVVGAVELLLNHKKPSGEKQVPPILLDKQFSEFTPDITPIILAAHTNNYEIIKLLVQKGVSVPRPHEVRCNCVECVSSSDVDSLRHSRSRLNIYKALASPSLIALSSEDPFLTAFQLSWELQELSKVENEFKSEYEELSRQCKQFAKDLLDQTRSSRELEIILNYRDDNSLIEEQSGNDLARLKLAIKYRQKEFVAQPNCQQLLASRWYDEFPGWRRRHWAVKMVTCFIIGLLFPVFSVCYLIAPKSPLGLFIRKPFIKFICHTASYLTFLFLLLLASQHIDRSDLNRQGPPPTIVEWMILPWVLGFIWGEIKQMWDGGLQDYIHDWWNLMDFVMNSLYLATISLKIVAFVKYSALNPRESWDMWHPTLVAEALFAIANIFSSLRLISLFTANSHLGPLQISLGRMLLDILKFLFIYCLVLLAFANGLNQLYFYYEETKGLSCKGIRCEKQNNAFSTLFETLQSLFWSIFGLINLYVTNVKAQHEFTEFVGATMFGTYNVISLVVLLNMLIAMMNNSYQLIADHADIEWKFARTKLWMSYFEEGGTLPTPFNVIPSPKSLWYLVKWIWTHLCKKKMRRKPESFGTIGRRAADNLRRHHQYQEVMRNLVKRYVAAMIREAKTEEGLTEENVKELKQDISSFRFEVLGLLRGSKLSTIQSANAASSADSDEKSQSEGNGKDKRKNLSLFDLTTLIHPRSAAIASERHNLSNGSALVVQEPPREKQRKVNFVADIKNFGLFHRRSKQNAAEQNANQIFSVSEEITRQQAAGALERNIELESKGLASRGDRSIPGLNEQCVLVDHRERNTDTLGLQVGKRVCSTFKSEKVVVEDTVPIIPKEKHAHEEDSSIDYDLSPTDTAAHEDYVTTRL
TRPC4 act: TRPC4 (mouse) channel activation; hit rate 0.49% among 310,000; HEK293 TRPC4beta/mu-opioid, Fluo4 calcium fluorescence; stronger effect = higher value; B-score at 10 µM; Q9QUQ5;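 active = B-score above 5 SD of library B-scores, and initial fluorescence ratio not above library mean plus 5 SD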;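 note: positive B-score marks a calcium rise read as TRPC4 activation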
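Test system: HEK293 cells stably co-expressing mouse TRPC4beta and mu-opioid receptor | Schedule: Fluo4 dye loading 45 min at room temperature, 110 s recording | Measured by: Kinetic Fluo4 calcium fluorescence, 5 s baseline at 1 Hz | Evaluation: B score of integrated ratio | Controls: Buffer (low) and maximal DAMGO (high)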
TRPC4 block: blocks the mouse TRPC4 cation channel | Q9QUQ5 | hit rate 0.39% among 300,000 | HEK293 TRPC4beta/mu-opioid, DAMGO-evoked Fluo4 calcium flux; stronger effect = lower value | B-score at 10 µM;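 active = B-score over 3 SD under the library average, no early fluorescence shift, positive overall ratio signal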
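Material: HEK293 cells with stable TRPC4beta plus mu-opioid receptor expression; probe or stimulus: DAMGO in two steps, submaximal then maximal; technique: Fluo4 calcium fluorescence by kinetic imaging, 5 s 1 Hz baseline; measure: integrated fluorescence ratio relative to baseline, converted to per-well B score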
TRPC4 spec 2: second selectivity test of TRPC6 inhibitors: effect on mouse TRPC4; shares compounds with TRPC6 inh; HEK293 TRPC4/MOR, membrane potential dye fluorescence; channel activated by saturating DAMGO dose; inhibition, % at 10 µM; hit rate 42% among 920;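 active = compounds whose fluorescence signal differed from control wells by over 3 SD, either direction, in both duplicate plates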
TRPC4 spec: mouse TRPC4 off-target activity of TRPC6 inhibitors | HEK293 TRPC4/mu-opioid, membrane potential fluorescence | activity change, negative = inhibition, % at 10 µM | hit rate 61% among 920 | shares compounds with TRPC6 inh;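 active = rise or fall in signal beyond 3 SD of buffer-only wells in both replicate plates, either sign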;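 note: integrated kinetic ratio of fluorescence range over baseline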
HEK293 MPD ctr 2-1: second counter-screen for TRPC6 inhibitors: parental HEK293 cells; shares compounds with TRPC6 inh; parental HEK293 membrane potential dye fluorescence; maximal acetylcholine challenge after compound addition; signal change vs control, % at 10 µM; hit rate 31% among 920; AID 2779;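 active = membrane potential signal moving either way by over 3 SD of the maximum-effect control, in both duplicate plates, meaning non-specific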
HEK293 MPD ctr-1: counter-screen for TRPC6 inhibitors: effect in parental HEK293 cells | shares compounds with TRPC6 inh | parental HEK293 membrane potential dye fluorescence | membrane potential signal change, % at 10 µM | hit rate 60% among 920;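 active = membrane potential signal shifting up or down by more than 3 SD of buffer-only wells, on both duplicate plates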
HEK293 MPD ctr-2: parental HEK293 nonspecific activity of TRPC6 modulators; shares compounds with TRPC6 inh; hit rate 51% among 2,400; membrane potential signal change, % at 10 µM; membrane potential dye fluorescence;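 active = membrane potential signal moves up or down beyond 5 SD from buffer-only wells, on both duplicate plates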
HEK293 MPD ctr 2-2: second check of TRPC6 modulator effects in parental HEK293 cells | shares compounds with TRPC6 inh | membrane potential dye fluorescence; after compound, maximal acetylcholine stimulation | inhibition, % at 10 µM | hit rate 14% among 2,400 | AID 488926;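 active = membrane potential signal drops by more than 5 SD from the mean control signal, in both duplicate plates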;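 note: plate controls were acetylcholine ECmax control wells for no effect and buffer only wells for full effect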
TRPC4 ctr mod: selectivity of TRPC6 modulators against mouse TRPC4. percent change from control (negative = decrease, positive = increase), % at 10 µM. shares compounds with TRPC6 inh. hit rate 69% among 2,400. HEK293 TRPC4/mu-opioid, membrane potential fluorescence. AID 488927;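 active = membrane potential signal moved up or down beyond 5 SD of buffer control wells, in both duplicate plates, actives on both sides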;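 note: plate controls were assay buffer wells for no effect and DAMGO maximal-effect wells for full effect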
TRPC4 ctr inh 2: second selectivity test of TRPC6 modulators against mouse TRPC4. shares compounds with TRPC6 inh. HEK293 TRPC4/mu-opioid, membrane potential dye fluorescence; stimulated with maximal-effect DAMGO. inhibition, % at 10 µM. hit rate 55% among 2,400. AID 488928;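 active = drop in membrane potential signal beyond 5 SD of the control wells in both duplicate plates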;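 note: TRPC4 counter screen for TRPC6 hits run under conditions tuned for TRPC6 not TRPC4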
TRPC6 inh conf: confirmation of mouse TRPC6 inhibitors | shares compounds with TRPC6 inh | HEK293-TRPC6, membrane potential dye, ACh-evoked depolarization | inhibition, % at 10 µM | hit rate 43% among 3,300 | AID 488960;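 active = fluorescence ratio falls more than 5 SD below the full-stimulation control mean, in both duplicate runs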;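 note: integrated fluorescence ratio of peak minus minimum over baseline after agonist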
TRPC6 act confirm: mouse TRPC6 activator confirmation; shares compounds with TRPC6 inh; HEK293-TRPC6 membrane potential dye fluorescence, FDSS; hit rate 11% among 2,800; activation, % at 10 µM;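 active = ratio signal rise beyond 5 SD above unstimulated control wells' mean, seen in both duplicate runs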;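 note: plate controls were buffer EC0 wells for no effect and acetylcholine ECmax response for full effect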
An asterisk follows results filed as active; i = inactive; . = no result shown; + = active, no number.

SMILES | TRPC6 activator | TRPC6 inh | TRPC4 PAM | TRPC4 act | TRPC4 block | TRPC4 spec 2 | TRPC4 spec | HEK293 MPD ctr 2-1 | HEK293 MPD ctr-1 | TRPC6 inh conf | TRPC6 act confirm | others
Cn1c(=O)[nH]c(=O)c2c1nc(N1CCN(Cc3ccccc3)CC1)n2CCCc1ccccc1 | i | i | i | i | i | . | . | . | . | . | .
COc1cc2c(c(OC)c1OC)-c1c(cc3c(c1OC)OCO3)[C@@H](OC(C)=O)[C@H](C)[C@H](C)C2 | i | i | i | i | i | . | . | . | . | . | .
Cc1nc2ccc(C(=O)O)cc2c2c1CC(CN)O2 (configuration not stated) | i | i | i | i | i | . | . | . | . | . | .
Cc1ccc(C)c(OC(C)C(=O)Nc2nccs2)c1 (configuration not stated) | i | i | i | i | i | . | . | . | . | . | .
CCCNc1c(NC(=O)c2cccs2)c(=O)oc2ccccc12 | i | i | i | i | i | . | . | . | . | . | .
S=C(NCCc1ccccc1)NCCc1ccccc1 | i | i | i | i | i | . | . | . | . | . | .
Cc1ccc(C(=O)NC(=S)N(C)C2CCCCC2)cc1 | i | i | i | i | i | . | . | . | . | . | .
O=C1c2ccccc2C(=O)N1CCCc1nc(-c2ccccn2)no1 | i | -5* | i | i | i | . | . | . | . | i | i | HEK293 MPD ctr-2=i;HEK293 MPD ctr 2-2=i;TRPC4 ctr mod=i;TRPC4 ctr inh 2=i
Cc1ccc(SCCNC(=S)Nc2ccc(C)c(C)c2)cc1 | i | -5.66* | i | i | i | . | . | . | . | i | i | HEK293 MPD ctr-2=+;HEK293 MPD ctr 2-2=+;TRPC4 ctr mod=-266.5%*;TRPC4 ctr inh 2=77.0%*
CN(CC(=O)Nc1cccc(F)c1)C(=O)CC1CC2CCC1C2 (configuration not stated) | i | i | i | i | i | . | . | . | . | . | .
Cc1cccc2c(N)c3c(nc12)N(C)CC3 | i | -5.45* | i | i | i | . | . | . | . | 77.5%* | i | HEK293 MPD ctr-2=-153.5%*;HEK293 MPD ctr 2-2=91.0%*;TRPC4 ctr mod=-36.5%*;TRPC4 ctr inh 2=81.0%*
CCn1c(NCc2ccc(N(C)C)cc2)nc2ccccc21 | i | -5.31* | i | i | i | . | . | . | . | i | i | HEK293 MPD ctr-2=i;HEK293 MPD ctr 2-2=i;TRPC4 ctr mod=-14.0%*;TRPC4 ctr inh 2=46.0%*
c1ccc(-n2cc(CN3CCCC(CN4CCCC4)C3)c(-c3ccc4c(c3)OCO4)n2)cc1 (configuration not stated) | i | -5.81* | i | i | i | . | . | . | . | i | i | HEK293 MPD ctr-2=i;HEK293 MPD ctr 2-2=i;TRPC4 ctr mod=i;TRPC4 ctr inh 2=73.0%*
COc1ccc2oc(=O)c(C(=O)C[n+]3cccc(C)c3)cc2c1 | i | -8.36* | i | i | i | i | -12.2%* | i | -137.0%* | i | i
